Source: ChEMBL document CHEMBL2413010, “Design and synthesis of 2-phenyl-1,4-dioxa-spiro[4.5]deca-6,9-dien-8-ones as potential anticancer agents starting from cytotoxic spiromamakone A” (Eur J Med Chem, 2013)

Test system: HeLa
Assay: Ratio of spiromamakone A IC50 to compound IC50 for human HeLa cells assessed as cell survival after 48 hrs by WST-8 method
Type: functional
Conditions: not given

Row | Compound | Ratio IC50
1 | O=C1C=C[C@@]2(C=C1Cl)OC[C@@H](c1ccc(I)cc1)O2 (mixture of isomers) | 15

Test system: HeLa
Assay: Cytotoxicity against human HeLa cells assessed as cell survival after 48 hrs by WST-8 method
Type: functional, cell-based
Conditions: Homo sapiens, HeLa, 48 h
Method in brief: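 HeLa cells grown in DMEM with 10% FBS, penicillin and streptomycin at 37 °C, 5% CO2. Cells seeded at 1.0 × 10³ per well and left overnight, then exposed for 48 h to compounds in DMSO at various concentrations, with DMSO as negative control. WST-8 added for 1 h at 37 °C; formazan read at 450 nm. IC50 taken as concentration giving 50% cell survival.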

Row | Compound | IC50
2 | O=C1C=CC2(C=C1)OCC(c1cccc(-c3ccco3)c1)O2 (racemic) | 3200 nM
3 | CS(=O)(=O)c1ccc(-c2cccc(C3COC4(C=CC(=O)C=C4)O3)c2)cc1 (racemic) | 790 nM
4 | O=C1C=CC2(C=C1)OCC(c1ccc(-c3cccc(C(F)(F)F)c3)cc1)O2 (racemic) | 800 nM
5 | O=C1C=CC2(C=C1Cl)OCC(c1cccc(Br)c1)O2 (stereo in doubt) | 610 nM
6 | O=C1C=CC(=O)C12C(O)C=CC21Oc2cccc3cccc(c23)O1 (configuration not stated) | 2200 nM
7 | O=C1C=CC2(C=C1)OCC(c1ccc(-c3cnccc3Cl)cc1)O2 (racemic) | 1300 nM
8 | O=C1C=CC2(C=C1)OCC(c1cccc(-c3ccc4ccccc4c3)c1)O2 (racemic) | 1300 nM
9 | O=C1C=C[C@]2(C=C1Cl)OC[C@@H](c1ccc(I)cc1)O2 (relative stereo) | 2400 nM
10 | O=C1C=CC2(C=C1)OCC(c1ccc(-c3cccc(C(=O)O)c3)cc1)O2 (racemic) | 3100 nM
11 | O=C1C=C[C@@]2(C=C1Cl)OC[C@@H](c1ccc(-c3cccnc3)cc1)O2 (racemic) | 9400 nM
12 | O=C1C=CC2(C=C1)OCC(c1ccc(-c3ccc(C(=O)O)cc3)cc1)O2 (racemic) | 1700 nM
13 | CCCOC(=O)c1ccc(-c2ccc(C3COC4(C=CC(=O)C=C4)O3)cc2)cc1 (racemic) | 820 nM
14 | CN(C)c1ccc(-c2ccc(C3COC4(C=CC(=O)C=C4)O3)cc2)cc1 (racemic) | 3500 nM
15 | O=C1C=CC2(C=C1Cl)OCC(c1cccc(I)c1)O2 (racemic; form 2) | 1600 nM
16 | O=C1C=CC2(C=C1)OCC(c1ccc(Br)cc1)O2 (racemic) | 2400 nM
17 | O=C1C=CC2(C=C1)OCC(c1cccc(-c3ccc(Cl)cc3)c1)O2 (racemic) | 850 nM
18 | O=C1C=C[C@@]2(C=C1Cl)OC[C@@H](c1ccc(-c3cnc4ccccc4c3)cc1)O2 (racemic) | 2700 nM
19 | O=C1C=CC2(C=C1)OCC(c1ccc(I)cc1)O2 (racemic) | 1100 nM
20 | O=C1C=CC2(C=C1)OCC(c1cccc(-c3ccsc3)c1)O2 (racemic) | 910 nM
21 | O=C1C=CC2(C=C1)OCC(c1cccc(I)c1)O2 (racemic) | 1600 nM
22 | O=C1C=CC2(C=C1)OCC(c1ccc(-c3cccnc3)cc1)O2 (racemic) | 1500 nM
23 | CC(=O)Nc1ccc(-c2cccc(C3COC4(C=CC(=O)C=C4)O3)c2)cc1 (racemic) | 880 nM
24 | O=C1C=CC2(C=C1)OCC(c1ccc(-c3ccccc3OCc3ccccc3)cc1)O2 (racemic) | 960 nM

Row | Compound | IC50
25 | CCCOC(=O)c1cccc(-c2ccc(C3COC4(C=CC(=O)C=C4)O3)cc2)c1 (racemic) | 800 nM
26 | CS(=O)(=O)c1ccc(-c2ccc(C3COC4(C=CC(=O)C=C4)O3)cc2)cc1 (racemic) | 1700 nM
27 | O=C1C=C[C@@]2(C=C1Cl)OC[C@@H](c1ccc(I)cc1)O2 (mixture of isomers) | 140 nM
28 | O=C1C=CC2(C=C1)OCC(c1cccc(-c3cccc4ccccc34)c1)O2 (racemic) | 1300 nM
29 | O=C1C=CC2(C=C1)OCC(c1cccc(-c3cnccc3Cl)c1)O2 (racemic) | 1700 nM
30 | O=C1C=C[C@@]2(C=C1Cl)OC[C@@H](c1ccc(-c3ccncc3)cc1)O2 (racemic) | 2300 nM
31 | COC(=O)c1ccc(-c2ccc(C3COC4(C=CC(=O)C=C4)O3)cc2)cc1 (racemic) | 2600 nM
32 | O=C1C=CC2(C=C1)OCC(c1cccc(-c3ccccc3)c1)O2 (racemic) | 1400 nM
33 | O=C1C=CC2(C=C1)OCC(c1cccc(-c3cccc(Cl)c3)c1)O2 (racemic) | 1800 nM
34 | O=C1C=CC2(C=C1)OCC(c1ccc(-c3ccncc3)cc1)O2 (racemic) | 4500 nM
35 | O=C1C=CC2(C=C1)OCC(c1cccc(-c3ccc(F)cc3)c1)O2 (racemic) | 670 nM
36 | O=C1C=CC2(C=C1)OCC(c1ccc(-c3cnc4ccccc4c3)cc1)O2 (racemic) | 790 nM
37 | O=C1C=CC2(C=C1)OCC(c1cccc(-c3cccc(F)c3)c1)O2 (racemic) | 1600 nM
38 | O=C1C=C[C@@]2(C=C1Cl)OC[C@@H](c1ccc(-c3cncnc3)cc1)O2 (racemic) | 4600 nM
39 | COC(=O)c1cccc(-c2ccc(C3COC4(C=CC(=O)C=C4)O3)cc2)c1 (racemic) | 1500 nM
40 | O=C1C=CC2(C=C1)OCC(c1ccc(-c3ccsc3)cc1)O2 (racemic) | 2500 nM
41 | O=C1C=CC2(C=C1)OCC(c1ccc(-c3cncnc3)cc1)O2 (racemic) | 3200 nM
42 | COC(=O)c1cc(-c2ccc(C3COC4(C=CC(=O)C=C4)O3)cc2)ccc1F (racemic) | 1800 nM
43 | O=C1C=CC2(C=C1)OCC(c1ccc(-c3ccoc3)cc1)O2 (racemic) | 2500 nM
44 | O=C1C=CC2(C=C1)OCC(c1cccc(-c3cnc4ccccc4c3)c1)O2 (racemic) | 2400 nM
45 | CC(=O)Nc1ccc(-c2ccc(C3COC4(C=CC(=O)C=C4)O3)cc2)cc1 (racemic) | 900 nM
46 | O=C1C=CC2(C=C1)OCC(c1ccc(-c3cccc(Cl)c3)cc1)O2 (racemic) | 1400 nM
47 | O=C1C=CC2(C=C1Cl)OCC(c1ccc(Cl)cc1)O2 (racemic; form 2) | 2700 nM

Same assay, conditions: hela

Row | Compound | IC50
48 | O=C1C=CC2(C=C1Cl)OCC(c1cccc(Br)c1)O2 (racemic) | 640 nM
49 | O=C1C=CC2(C=C1Cl)OCC(c1ccc(Cl)cc1)O2 (racemic; form 1) | 2900 nM
50 | O=C1C=CC2(C=C1Cl)OCC(c1ccc(Br)cc1)O2 (stereo in doubt) | 2100 nM
51 | O=C1C=CC2(C=C1Cl)OCC(c1cccc(I)c1)O2 (racemic; form 1) | 1500 nM
52 | O=C1C=CC2(C=C1Cl)OCC(c1ccc(Br)cc1)O2 (mixture of isomers) | 4500 nM
